Data published in ChEMBL document CHEMBL4699548, “Ultrasound assisted synthesis of tetrazole based pyrazolines and isoxazolines as potent anticancer agents via inhibition of tubulin polymerization” (Bioorg Med Chem Lett, 2020).
Blank lines part the entries; values can stand above or below the compound they belong to. Activity calls are given as the source filed them. The calls are words filed in the database; no cut-off is given here.

Legend:
A549 = assay: Cytotoxicity against human A549 cells assessed as reduction in cell viability by MTT assay; type: functional, cell-based
MCF7 = assay: Cytotoxicity against human MCF7 cells assessed as reduction in cell viability by MTT assay; type: functional, cell-based
HepG2 = assay: Cytotoxicity against human HepG2 cells assessed as reduction in cell viability by MTT assay; type: functional, cell-based
Tubulin = assay: Inhibition of tubulin polymerization in human A549 cells assessed as decrease in polymerized fraction of tubulin content after 48 hrs by western blot analysis; type: cell-based
Method in brief: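 A549 cells exposed to test agents at 1 μM for 48 h. Soluble and polymerized tubulin fractions were collected separately and tubulin levels in each were detected by western blot.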

Tubulin (Homo sapiens) [1] = target: T1, Tubulin (Homo sapiens) (UniProt P68371+Q9H4B7+P0DPH7+P68366+Q13509+Q71U36+P04350+Q3ZCM7+P07437+P68363+Q9BQE3+Q6PEY2+Q13885+Q9BVA1+Q9BUF5); assay: Inhibition of tubulin polymerization in human A549 cells assessed as increase in soluble fraction of tubulin at 1 uM measured after 48 hrs by western blot analysis; type: cell-based
Method in brief: (§1)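 A549 cells exposed to test agents at 1 μM for 48 h. Combretastatin A-4 (1 μM) run in parallel as positive control and DMSO as negative control. Soluble and polymerized tubulin fractions were collected separately and tubulin levels in each were detected by western blot.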

Tubulin (Homo sapiens) [2] = target: T1, Tubulin (Homo sapiens); assay: Inhibition of tubulin polymerization in human A549 cells assessed as decrease in polymerized fraction of tubulin content at 1 uM after 48 hrs by Western blot analysis relative to control; type: cell-based; method in brief: as §1

SMILES: COc1cc(C2=NNC(c3cccc(O)c3)C2)ccc1OCc1nnn[nH]1 (configuration not stated)
IC50 (A549): 2.24 µM | IC50 (MCF7): 2.16 µM | IC50 (HepG2): 2.88 µM

IC50 (Tubulin): 2.16 µM | inhibition (Tubulin (Homo sapiens) [1]): Active | inhibition (Tubulin (Homo sapiens) [2]): 65.4%
SMILES: COc1cc(C2=NNC(c3ccc(F)cc3)C2)ccc1OCc1nnn[nH]1 (configuration not stated)
IC50 (A549): 0.94 µM | IC50 (MCF7): 0.92 µM | IC50 (HepG2): 0.85 µM

SMILES: COc1cc(C2=NNC(c3ccc(O)cc3)C2)ccc1OCc1nnn[nH]1 (configuration not stated)
IC50 (A549): 1.16 µM | IC50 (MCF7): 1.94 µM | IC50 (HepG2): 2.02 µM

SMILES: COc1cc(C2=NNC(c3ccc(C)cc3)C2)ccc1OCc1nnn[nH]1 (configuration not stated)
IC50 (A549): 0.99 µM | IC50 (MCF7): 1.76 µM | IC50 (HepG2): 1.08 µM

IC50 (Tubulin): 2.94 µM | inhibition (Tubulin (Homo sapiens) [1]): Active | inhibition (Tubulin (Homo sapiens) [2]): 62.6%
SMILES: COc1cc(C2=NNC(c3ccc(Cl)cc3)C2)ccc1OCc1nnn[nH]1 (configuration not stated)
IC50 (A549): 1.11 µM | IC50 (MCF7): 1.04 µM | IC50 (HepG2): 0.96 µM

SMILES: COc1ccc(C2CC(c3ccc(OCc4nnn[nH]4)c(OC)c3)=NO2)cc1OC (configuration not stated)
IC50 (A549): 12.5 µM | IC50 (MCF7): 25 µM | IC50 (HepG2): 3.12 µM

SMILES: COc1cc(C2=NOC(c3ccc(Cl)cc3)C2)ccc1OCc1nnn[nH]1 (configuration not stated)
IC50 (A549): 6.25 µM | IC50 (MCF7): 6.25 µM | IC50 (HepG2): 12.5 µM

SMILES: COc1ccc(/C=C\c2cc(OC)c(OC)c(OC)c2)cc1O [COMBRETASTATIN A4]
IC50 (A549): 0.05 µM | IC50 (MCF7): 0.04 µM | IC50 (HepG2): 0.009 µM

SMILES: COc1cc(C2=NOC(c3ccc(F)cc3)C2)ccc1OCc1nnn[nH]1 (configuration not stated)
IC50 (A549): 3.12 µM | IC50 (MCF7): 3.12 µM | IC50 (HepG2): 3.12 µM

SMILES: COc1ccc(C2CC(c3ccc(OCc4nnn[nH]4)c(OC)c3)=NN2)cc1 (configuration not stated)
IC50 (A549): 3.12 µM | IC50 (MCF7): 3.1 µM | IC50 (HepG2): 2.98 µM

SMILES: COc1cc(C2=NOC(c3ccccc3)C2)ccc1OCc1nnn[nH]1 (configuration not stated)
IC50 (A549): 6.25 µM | IC50 (MCF7): 12.5 µM | IC50 (HepG2): 6.25 µM

SMILES: COc1ccc(C2CC(c3ccc(OCc4nnn[nH]4)c(OC)c3)=NN2)cc1OC (configuration not stated)
IC50 (A549): 2.82 µM | IC50 (MCF7): 2.94 µM | IC50 (HepG2): 3.06 µM

SMILES: COc1ccc(C2CC(c3ccc(OCc4nnn[nH]4)c(OC)c3)=NO2)cc1 (configuration not stated)
IC50 (A549): 6.25 µM | IC50 (MCF7): 12.5 µM | IC50 (HepG2): 12.5 µM

SMILES: COc1cc(C2=NOC(c3ccc(C)cc3)C2)ccc1OCc1nnn[nH]1 (configuration not stated)
IC50 (A549): 0.78 µM | IC50 (MCF7): 12.5 µM | IC50 (HepG2): 6.25 µM

SMILES: COc1cc(C2=NOC(c3cccc(O)c3)C2)ccc1OCc1nnn[nH]1 (configuration not stated)
IC50 (A549): 25 µM | IC50 (MCF7): 6.25 µM | IC50 (HepG2): 1.56 µM

SMILES: COc1cc(C2=NOC(c3ccc(O)cc3)C2)ccc1OCc1nnn[nH]1 (configuration not stated)
IC50 (A549): 3.12 µM | IC50 (MCF7): 25 µM | IC50 (HepG2): 6.25 µM

SMILES: COc1cc(C2=NNC(c3ccccc3)C2)ccc1OCc1nnn[nH]1 (configuration not stated)
IC50 (A549): 2.98 µM | IC50 (MCF7): 3.16 µM | IC50 (HepG2): 3.15 µM
